S100A4 MyoIIA: inhibitors of human S100A4 binding to myosin IIA peptide; P26447; S100A4/TAMRA-MyoIIA peptide fluorescence polarization; AID 652163; inhibition, % at 10.7 µM; 0.14% of 360,000 active;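 active = mean inhibition of at least 70% across replicates, with every replicate also reaching that level; inconclusive = mean inhibition reaches 70% but some replicates fall short; inactive = mean inhibition below 70%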
Target sequence (P26447 whole entry, looked up): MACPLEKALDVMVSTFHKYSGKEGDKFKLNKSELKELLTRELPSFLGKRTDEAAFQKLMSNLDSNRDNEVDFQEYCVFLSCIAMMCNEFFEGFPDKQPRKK
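Material: S100A4 monomer protein / Buffer or medium: 50 mM HEPES pH 7.2, 10 mM CaCl2, 100 mM KCl / Times: 5 min incubation before reading / Benchmarks: neutral control DMSO, positive control TFP / Reagent: labelled myosin peptide probe, 5 nM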
CDK5 inh: inhibitors of human CDK5/p35 kinase; inhibition, % at 10 µM; Recombinant CDK5/p35, ADP-Glo luminescence, 60 min; AID 488839; 0.01% of 330,000 active; Q00535+Q15078;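 active = highest replicate inhibition of at least 50% and at least 75% of replicates reaching 50%; inconclusive = only one of the two criteria met; inactive = both criteria failed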;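 note: plate controls were DMSO neutral control for no effect and GW8510 at 10 µM for full effect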
CAL PDZ FP-1: human CAL PDZ-peptide interaction inhibition. Q9HD26. purified CAL PDZ, TMR-peptide fluorescence polarization, 1 h. inhibition, % at 20 µM. 0.02% of 330,000 active;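 active = highest replicate inhibition of at least 40%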;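 note: plate controls were DMSO neutral control wells for no effect and unlabeled competitor peptide control wells for full effect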
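Read-out basis: mP drop reported as inhibition | Assay system: Tagged CAL PDZ protein CerCALP, purified | Benchmarks: Unlabelled peptide for full inhibition, DMSO wells as neutral | Schedule: 1 h incubation at room temperature before polarization reading | Buffer or medium: Sodium phosphate/NaCl buffer pH 7.4 with TCEP, IgG, Thesit | Doses: Single point, 20 µM | Measured by: Fluorescence polarization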
Statin myotox sup: protects C2C12 myotubes from simvastatin toxicity | ATP luminescence, 48 h; scaled: DMSO 0, geranylgeraniol control 100 | rescue of ATP level, % at 7.49 µM | 0.78% of 330,000 active | AID 602340;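 active = mean ATP rescue above about 67%, or every replicate alone reaching that limit, limit read from the data, passing the limit was not always enough; inconclusive = no clear call, values can overlap the other calls; inactive = mean under the limit and some replicate under it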;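 note: myotubes were challenged with 10 µM simvastatin during compound exposure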
CAL PDZ FP-2: blocks peptide binding to the human CAL PDZ domain; Q9HD26; purified CAL PDZ, TMR-peptide fluorescence polarization, 1 h; inhibition, % at 24.9 µM; 0.92% of 300,000 active; AID 602252;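 active = mean inhibition of at least 30% with at least half of replicates also reaching 30%; inconclusive = no clear call, values can overlap the other calls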;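 note: 0% = DMSO neutral control and 100% = excess unlabeled competitor peptide PRC23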
dFosB act-1: mouse delta FosB homodimer activation; P13346; purified delta FosB, TAMRA-CDK5 oligo fluorescence polarization; percent of positive-control signal above neutral wells; activation, % at 25 µM; 0.99% of 340,000 active; AID 493131;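 active = mean activation above about 17%, with every replicate also reaching it, limit read from the data, passing the limit was not always enough; inconclusive = only one of the two conditions met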
Target sequence (P13346 whole entry, looked up): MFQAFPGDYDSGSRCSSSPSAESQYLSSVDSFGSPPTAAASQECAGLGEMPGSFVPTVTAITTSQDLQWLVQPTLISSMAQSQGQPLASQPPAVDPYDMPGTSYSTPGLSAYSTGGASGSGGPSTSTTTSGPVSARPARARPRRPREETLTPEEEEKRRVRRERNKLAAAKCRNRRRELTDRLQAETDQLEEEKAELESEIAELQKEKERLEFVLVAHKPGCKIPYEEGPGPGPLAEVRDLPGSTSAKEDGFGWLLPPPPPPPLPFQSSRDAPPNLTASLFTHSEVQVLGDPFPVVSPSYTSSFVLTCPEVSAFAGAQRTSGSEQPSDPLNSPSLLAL
dFosB act-2: activators of mouse delta FosB homodimer DNA binding. AID 588690. purified delta FosB, TAMRA-CDK5 oligo fluorescence polarization; normalised: neutral wells 0, positive control 100. activation, % at 24.9 µM. shares compounds with dFosB act-1. 2,400 tested, under 10 active;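 active = highest replicate activation at or above 34% and every replicate reaching that threshold; inconclusive = meets only one of the two criteria; inactive = meets neither criterion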;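 note: higher polarization means more probe DNA bound by delta FosB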
Active calls of the source: *; u = inconclusive; x = not tested or not shown. In the library only some 2% were active in any assay of this set; here they are far more common.

SMILES	S100A4 MyoIIA	CDK5 inh	CAL PDZ FP-1	Statin myotox sup	CAL PDZ FP-2	dFosB act-1	dFosB act-2
Cc1cc(C)cc(NC(=O)CCc2nc3ccccc3[nH]2)c1	x	0	0	-8	-1	28*	-1
O=C(Nc1ccon1)c1sc2cc(Cl)ccc2c1Cl	-2	-1	-3	-15	-2	41*	4
O=C(CO/N=C/c1c(Cl)cccc1Cl)NNC(=O)c1cccc(Cl)c1	-1	1	1	x	-7	43*	0
O=C(CC1(O)C(=O)Nc2ccccc21)c1ccc2c(c1)OCO2 (stereo not given)	x	1	-3	10	-1	-1	x
O=C(COC(=O)c1cc(=O)[nH]c2ccccc12)Nc1nccs1	-10	0	0	-11	-5	u	x
c1ccc(-n2nnnc2SCc2cn3cccnc3n2)cc1	x	4	-3	7	x	4	x
Cc1sc(NC(=O)CSc2nnc(COc3ccc(Cl)cc3)n2C)c(C#N)c1C	x	0	-2	x	-2	22*	2
CCCCNC(=S)N/N=C/c1ccc(OCC(=O)Nc2c(C)cc(C)cc2C)c(OC)c1	3	-1	-1	x	-1	22*	-1
Cc1ccc(-n2nnnc2SCC(=O)Nc2ccc3c(c2)COC3=O)cc1C	x	-1	-2	-17	1	54*	-3
CCOC(=O)N1CCC(NC(=O)c2ccc3c(c2)N(Cc2ccc(C)cc2)CCS3)CC1	6	1	0	-19	-1	-9	x
C[C@H](CO)N1C[C@H](C)[C@H](CN(C)Cc2ccc(Oc3ccccc3)cc2)Oc2c(NS(=O)(=O)c3ccc(Cl)cc3)cccc2C1=O	-11	x	x	80*	x	x	x
CC(C)Nc1ccc(C(CC(N)=O)NC(=O)Cc2cccc3ccccc23)cc1[N+](=O)[O-] (stereo not given)	-3	-1	0	9	0	10	x
COC(=O)c1c(NC(=O)c2ccccc2)sc2c1CC(C)(C)NC2(C)C	-4	2	0	-3	x	-13	x
COc1cc2c(cc1OC)CN(C(=O)c1ccc(-c3ccccc3)cc1)CC2	0	0	-2	-18	-17	-6	x
C[C@@H]1CN([C@@H](C)CO)C(=O)c2cc(NS(=O)(=O)c3ccc(Cl)cc3)ccc2O[C@H]1CN(C)Cc1ccc(C(=O)Nc2ccccc2N)cc1	-1	x	x	36	x	x	x
c1ccc(-n2cc(CN3CCCC(CN4CCCC4)C3)c(-c3ccc4c(c3)OCO4)n2)cc1 (stereo not given)	-8	-1	-3	-4	-3	27*	-6
COC(=O)c1cc(OC)c(OC)cc1NC(=O)c1cc(OC)cc(OC)c1	-6	0	-3	-23	-2	23*	-4
O=[N+]([O-])c1ccc2[nH]c3nc4ccccc4nc3c2c1	12	1	-1	5	0	38*	8
O=C(NNC(=O)c1ccc(NC(=O)c2ccccc2)cc1)Nc1ccccc1	-3	1	1	x	x	25*	-1
Cc1ccc(-c2cn(S(=O)(=O)c3cccc4nsnc34)nc2N)cc1	x	1	0	7	1	-1	x
NC(=O)C1CCN(C(=O)c2ccc3c(=O)n(Cc4ccco4)c(SCC(=O)c4ccccc4)nc3c2)CC1	-1	2	-4	-1	-3	36*	2
O=C(Nc1ccc(-c2nc3ccccc3[nH]2)cc1)c1c(F)c(F)c(F)c(F)c1F	0	-9	-1	-17	-2	29*	0
Cc1ccc(C)c(NC(=O)CSc2nnc(-c3n[nH]c4ccccc34)o2)c1	x	-2	-1	x	-6	34*	-1
CC(C)c1nnc(NC(=O)CCCC(=O)O)s1	x	-2	0	x	-1	6	x
CCCCc1ccc(NC(=O)CSc2nc3ncccc3[nH]2)cc1	3	1	-2	9	-1	20*	-1
Cc1ccc(C2(C)NC(=O)N(CC(=O)N3CCN(S(=O)(=O)c4ccccc4[N+](=O)[O-])CC3)C2=O)cc1 (stereo not given)	-1	-2	0	0	-8	-8	x
COc1ccc(-c2cc(=O)oc3c(C)c(OCC(=O)Nc4cccnc4)ccc23)cc1	-1	1	-3	-49	-9	41*	-6

Source: PubChem BioAssay (Broad Institute)
